Experimental findings from ChEMBL document CHEMBL1124705, “Renin inhibitors containing isosteric replacements of the amide bond connecting the P3 and P2 sites” (J Med Chem, 1990) are described below.

Where only a bound is given, the exact number is not on record here.

One assay addresses T1, Renin (Homo sapiens, UniProt P00797).
T1 sequence (P00797 whole entry): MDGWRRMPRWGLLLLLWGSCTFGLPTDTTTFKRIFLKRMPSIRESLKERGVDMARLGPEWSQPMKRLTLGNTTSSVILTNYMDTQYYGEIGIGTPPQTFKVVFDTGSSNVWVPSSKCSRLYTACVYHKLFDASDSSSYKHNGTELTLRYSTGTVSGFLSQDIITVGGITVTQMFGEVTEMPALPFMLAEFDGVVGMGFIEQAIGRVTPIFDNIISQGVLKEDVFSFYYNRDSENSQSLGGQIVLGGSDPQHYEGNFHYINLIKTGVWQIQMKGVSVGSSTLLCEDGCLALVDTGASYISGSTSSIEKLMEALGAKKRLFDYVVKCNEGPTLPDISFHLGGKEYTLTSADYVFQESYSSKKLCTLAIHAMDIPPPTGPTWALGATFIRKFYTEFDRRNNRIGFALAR
The experiment in a line: Inhibitory activity against human renin. The procedure, abridged: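 It was incubated 2 h at 37 °C with compound added in DMSO. Angiotensin I generated, linear over this period, was corrected for endogenous AI and expressed as percent of DMSO control. IC50 was estimated from semilog plots of three or more concentrations.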
The IC50 is the midpoint of a concentration-inhibition curve. `CC(C)C[C@H](CC(O)[C@H](CC1CCCCC1)NC(=O)OC(C)(C)C)C(=O)N[C@@H](CC(C)C)C(O)CC(=O)N[C@@H](CC(C)C)C(=O)NCc1ccccc1` (stereo not given in full) displayed an IC50 of 3.8 µM.
Same read-out and setting: with `CC(C)C[C@H](NC(=O)CC(O)[C@H](CC(C)C)NC(=O)[C@H](Cc1ccccc1)CC(O)[C@H](CC(C)C)NC(=O)OCc1ccccc1)C(=O)NCc1ccccc1` (stereo not given in full) the figure was 8.4 µM; with `CC(C)C[C@H](NC(=O)CC(O)[C@H](CC(C)C)NC(=O)CCC(=O)[C@H](Cc1ccccc1)NC(=O)OC(C)(C)C)C(=O)NCc1ccccc1` (stereo not given in full), 21 µM.
`CC(C)C[C@H](CC(O)[C@H](CC(C)C)NC(=O)OCc1ccccc1)C(=O)N[C@@H](CC(C)C)C(O)CC(=O)N[C@@H](CC(C)C)C(=O)NCc1ccccc1` (stereo not given in full) displayed an IC50 of 6.7 µM.
Still for that read-out and setting: with `CC(C)C[C@H](NC(=O)CC(O)[C@H](CC(C)C)NC(=O)CCC[C@H](Cc1ccccc1)NC(=O)OC(C)(C)C)C(=O)NCc1ccccc1` (stereo not given in full) the figure was 23 µM; with `CC(C)C[C@H](NC(=O)C[C@@H](O)C(CC1CCCCC1)NC(=O)CC1OC1[C@H](Cc1ccccc1)NC(=O)OC(C)(C)C)C(=O)NCc1cccc(CN)c1` (stereo not given in full), 0.32 µM.
On the same count and under the same terms, with `CC(C)C[C@H](NC(=O)C[C@@H](O)C(CC1CCCCC1)NC(=O)/C=C/C(O)[C@H](Cc1ccccc1)NC(=O)OC(C)(C)C)C(=O)NCc1ccccc1` (stereo not given in full) the figure was 0.09 µM; with `CC(C)C[C@H](NC(=O)CC(O)[C@H](CC(C)C)NC(=O)[C@H](Cc1c[nH]cn1)NC[C@H](Cc1ccccc1)NC(=O)OC(C)(C)C)C(=O)NCc1ccccc1` (stereo not given in full), 3.8 µM.
Still for that read-out and setting: with `CC(C)C[C@H](NC(=O)CC(O)[C@H](CC(C)C)NC(=O)CC(O)C(O)[C@H](CC1CCCCC1)NC(=O)OC(C)(C)C)C(=O)NCc1ccccc1` (stereo not given in full) the figure was 6.5 µM.
For `CC(C)C[C@H](NC(=O)CC(O)[C@H](CC(C)C)NC(=O)CCC(O)[C@H](CC(C)C)NC(=O)OCc1ccccc1)C(=O)NCc1ccccc1` (stereo not given in full), the IC50 was found to be 4 µM.
The same measure, in the same setting: under `CC(C)C[C@H](NC(=O)CC(O)[C@H](CC(C)C)NC(=O)[C@H](Cc1cnc[nH]1)N(O)C[C@H](Cc1ccccc1)NC(=O)OC(C)(C)C)C(=O)NCc1ccccc1` (stereo not given in full) stands 6.5 µM; under `CC(C)C[C@H](NC(=O)CC(O)[C@H](CC(C)C)NC(=O)[C@H](Cc1c[nH]cn1)CC(O)[C@H](Cc1ccccc1)NC(=O)OC(C)(C)C)C(=O)NCc1ccccc1` (stereo not given in full), 0.78 µM; under `CC(C)CC(=O)N[C@@H](Cc1ccccc1)CS(=O)(=O)[C@@H](Cc1ccccc1)C(=O)N[C@@H](CC(C)C)C(O)CC(=O)N[C@@H](C)C(=O)N[C@@H](CC(C)C)C(O)CC(=O)NCc1ccccc1` (stereo not given in full), 1.5 µM.
In the case of `CC(C)C[C@H](NC(=O)CC(O)[C@H](CC(C)C)NC(=O)[C@H](Cc1ccccc1)NC[C@H](Cc1ccccc1)NC(=O)OC(C)(C)C)C(=O)NCc1ccccc1` (stereo not given in full), the IC50 came out at 4.2 µM.
On the same count and under the same terms, under `CC(C)C[C@H](NC(=O)CC(O)[C@H](CC(C)C)NC(=O)C/C=C/[C@H](Cc1ccccc1)NC(=O)OC(C)(C)C)C(=O)NCc1ccccc1` (stereo not given in full) stands 7 µM; under `CC(C)C[C@H](NC(=O)C[C@@H](O)C(Cc1ccccc1)NC(=O)C/C=C/[C@H](Cc1ccccc1)NC(=O)OC(C)(C)C)C(=O)NCc1ccccc1` (stereo not given in full), 9.2 µM; under `CC(C)C[C@H](NC(=O)CC(O)[C@H](CC(C)C)NC(=O)[C@H](Cc1ccccc1)N(O)C[C@H](Cc1ccccc1)NC(=O)OC(C)(C)C)C(=O)NCc1ccccc1` (stereo not given in full), 18 µM.
The same measure, in the same setting: under `CC(C)C[C@H](NC(=O)CC(O)[C@H](CC(C)C)NC(=O)[C@H](Cc1ccccc1)[S+]([O-])C[C@H](Cc1ccccc1)NC(=O)OC(C)(C)C)C(=O)NCc1ccccc1` (stereo not given in full) stands 5.4 µM.
The same measure, in the same setting: with `CC(C)C[C@H](NC(=O)C[C@@H](O)C(Cc1ccccc1)NC(=O)CC1OC1[C@H](Cc1ccccc1)NC(=O)OC(C)(C)C)C(=O)NCc1ccccc1` (stereo not given in full) the figure was 4.4 µM.
In turn, `CC(C)CC(=O)N[C@@H](Cc1ccccc1)C1OC1CC(=O)N[C@@H](CC(C)C)C(O)CC(=O)N[C@@H](CC(C)C)C(=O)NCc1ccccc1` (stereo not given in full) gave an IC50 of 29 µM.
On to `CC(C)C[C@H](NC(=O)CC(O)[C@H](CC(C)C)NC(=O)[C@H](Cc1cnc[nH]1)NC[C@H](CC1CCCCC1)NC(=O)OC(C)(C)C)C(=O)NCc1ccccc1` (stereo not given in full), for which the IC50 turned out to be 10 µM.
Still for that read-out and setting: with `CC(C)CC(=O)N[C@H](CN[C@H](C(=O)N[C@@H](CC(C)C)C(O)CC(=O)N[C@@H](CC(C)C)C(=O)NCc1ccccc1)C(C)C)C(C)C` (stereo not given in full) the figure was 15 µM; with `CC(C)C[C@H](NC(=O)C[C@@H](O)C(CC1CCCCC1)NC(=O)CCC[C@H](Cc1ccccc1)NC(=O)OC(C)(C)C)C(=O)NCc1cccc(CN)c1` (stereo not given in full), 0.63 µM; with `CC(C)C[C@H](NC(=O)CC(O)[C@H](CC(C)C)NC(=O)/C=C/C(O)[C@H](Cc1ccccc1)NC(=O)OC(C)(C)C)C(=O)NCc1ccccc1` (stereo not given in full), 2.1 µM.
Still for that read-out and setting: with `CC(C)C[C@H](NC(=O)C[C@@H](O)C(CC1CCCCC1)NC(=O)CC1OC1[C@H](Cc1ccccc1)NC(=O)OC(C)(C)C)C(=O)NCc1ccccc1` (stereo not given in full) the figure was 0.53 µM.
As to `CC(C)C[C@H](CC(=O)[C@H](CC1CCCCC1)NC(=O)OC(C)(C)C)C(=O)N[C@@H](CC(C)C)C(O)CC(=O)N[C@@H](CC(C)C)C(=O)NCc1ccccc1` (stereo not given in full), the IC50 stood at 26 µM.
Same read-out and setting: under `CC(C)CC(=O)N[C@H](CSCC(=O)N[C@@H](CC(C)C)C(O)CC(=O)N[C@@H](CC(C)C)C(=O)NCc1ccccc1)Cc1ccccc1` (stereo not given in full) stands 18 µM; under `CC(C)C[C@H](NC(=O)CC(O)[C@H](CC(C)C)NC(=O)C(O)C(O)C(O)[C@H](Cc1ccccc1)NC(=O)OC(C)(C)C)C(=O)NCc1ccccc1` (stereo not given in full), 11 µM.
Still for that read-out and setting: under `CC(C)C[C@H](NC(=O)C[C@@H](O)C(CC1CCCCC1)NC(=O)[C@H](Cc1cnc[nH]1)NC[C@H](Cc1ccccc1)NC(=O)OC(C)(C)C)C(=O)NCc1ccccc1` (stereo not given in full) stands 0.2 µM; under `CC(C)C[C@H](NC(=O)C[C@@H](O)C(CC1CCCCC1)NC(=O)CCC(O)[C@H](Cc1ccccc1)NC(=O)OC(C)(C)C)C(=O)NCc1ccccc1` (stereo not given in full), 0.061 µM.
Same read-out and setting: with `CC(C)CC(=O)N[C@H](CS[C@@H](Cc1ccccc1)C(=O)N[C@@H](CC(C)C)C(O)CC(=O)N[C@@H](C)C(=O)N[C@@H](CC(C)C)C(O)CC(=O)NCc1ccccc1)Cc1ccccc1` (stereo not given in full) the figure was 7.4 µM.
Take `CC(C)C[C@H](NC(=O)CC(O)[C@H](CC(C)C)NC(=O)CC(O)C(O)[C@H](Cc1ccccc1)NC(=O)OC(C)(C)C)C(=O)NCc1ccccc1` (stereo not given in full): inhibition was half-maximal at 1.4 µM (IC50).
Same read-out and setting: with `CC(C)CC(=O)N[C@H](/C=C/CC(=O)N[C@@H](CC(C)C)C(O)CC(=O)N[C@@H](CC(C)C)C(=O)NCc1ccccc1)Cc1ccccc1` (stereo not given in full) the figure was 13 µM.
Same read-out and setting: under `CC(C)C[C@H](NC(=O)CC(O)[C@H](CC(C)C)NC(=O)C/C=C\[C@H](Cc1ccccc1)NC(=O)OC(C)(C)C)C(=O)NCc1ccccc1` (stereo not given in full) stands > 100 µM; under `CC(C)CC(=O)N[C@@H](Cc1ccccc1)C[S+]([O-])[C@@H](Cc1ccccc1)C(=O)N[C@@H](CC(C)C)C(O)CC(=O)N[C@@H](C)C(=O)N[C@@H](CC(C)C)C(O)CC(=O)NCc1ccccc1` (stereo not given in full), 2 µM.
Regarding `CC(C)C[C@H](NC(=O)C[C@@H](O)C(CC1CCCCC1)NC(=O)CCC(O)[C@H](Cc1ccccc1)NC(=O)OC(C)(C)C)C(=O)NCc1ccc(CN)cc1` (stereo not given in full), the IC50 was 0.022 µM.
Same read-out and setting: with `CC(C)C[C@H](NC(=O)CC(O)[C@H](CC(C)C)NC(=O)[C@@H](CC(=O)[C@H](Cc1ccccc1)NC(=O)OCc1ccccc1)Cc1ccccc1)C(=O)NCc1ccccc1` (stereo not given in full) the figure was 23 µM.
Same read-out and setting: with `CC(C)C[C@H](NC(=O)OCc1ccccc1)C(=O)C[C@@H](Cc1ccccc1)C(=O)N[C@@H](CC(C)C)C(O)CC(=O)N[C@@H](CC(C)C)C(=O)NCc1ccccc1` (stereo not given in full) the figure was 11 µM; with `CC(C)C[C@H](NC(=O)CC(O)[C@H](CC(C)C)NC(=O)[C@H](Cc1ccccc1)CC(O)[C@H](Cc1ccccc1)NC(=O)OCc1ccccc1)C(=O)NCc1ccccc1` (stereo not given in full), 3.7 µM.
The molecule `CC(C)C[C@H](NC(=O)C[C@@H](O)C(CC1CCCCC1)NC(=O)C/C=C/[C@H](Cc1ccccc1)NC(=O)OC(C)(C)C)C(=O)NCc1ccccc1` (stereo not given in full) came in with an IC50 of 1.3 µM.
`CC(C)C[C@H](NC(=O)C[C@@H](O)C(CC1CCCCC1)NC(=O)/C=C/C(O)[C@H](Cc1ccccc1)NC(=O)OC(C)(C)C)C(=O)NCc1ccc(CNC(=O)OCc2ccccc2)cc1` (stereo not given in full) displayed an IC50 of 0.47 µM.
Same read-out and setting: with `CC(C)C[C@H](NC(=O)[C@H](C)NC(=O)CC(O)[C@H](CC(C)C)NC(=O)[C@H](Cc1ccccc1)[S+]([O-])C[C@H](Cc1ccccc1)NC(=O)OC(C)(C)C)C(O)CC(=O)NCc1ccccc1` (stereo not given in full) the figure was 5.6 µM.
On the same count and under the same terms, under `CC(C)C[C@H](NC(=O)CC(O)[C@H](CC(C)C)NC(=O)CC1OC1[C@H](Cc1ccccc1)NC(=O)OC(C)(C)C)C(=O)NCc1ccccc1` (stereo in doubt; 32) stands 1.2 µM; under `CC(C)C[C@H](NC(=O)CC(O)[C@H](CC(C)C)NC(=O)CC1OC1[C@H](Cc1ccccc1)NC(=O)OC(C)(C)C)C(=O)NCc1ccccc1` (stereo in doubt; 37), > 100 µM.

The next assay addresses Renin (monkey). The experiment in a line: The compound was tested in vitro for inhibitory activity against Renin in monkey plasma.
`CC(C)C[C@H](NC(=O)CC(O)[C@H](CC(C)C)NC(=O)CNC(=O)[C@H](Cc1ccccc1)NC(=O)OC(C)(C)C)C(=O)NCc1ccccc1` (stereo not given in full) came in with an IC50 of 1100 nM.
